# Data from ChEMBL document CHEMBL1139618, “The synthesis of substituted bipiperidine amide compounds as CCR3 ligands: antagonists versus agonists” (Bioorg Med Chem Lett, 2005).
# “And” between values parts separate entries of the source, which are not always exact repeats. Equal values may be shown once.
# Experiments:
# [1] = target: T1, C-C chemokine receptor type 3 (Homo sapiens, UniProt P51677); assay: (§1) In vitro binding activity against C-C chemokine receptor type 3 using [35S]GTP-gamma-S, as radioligand; assay type: functional
# T1 sequence (P51677 whole entry): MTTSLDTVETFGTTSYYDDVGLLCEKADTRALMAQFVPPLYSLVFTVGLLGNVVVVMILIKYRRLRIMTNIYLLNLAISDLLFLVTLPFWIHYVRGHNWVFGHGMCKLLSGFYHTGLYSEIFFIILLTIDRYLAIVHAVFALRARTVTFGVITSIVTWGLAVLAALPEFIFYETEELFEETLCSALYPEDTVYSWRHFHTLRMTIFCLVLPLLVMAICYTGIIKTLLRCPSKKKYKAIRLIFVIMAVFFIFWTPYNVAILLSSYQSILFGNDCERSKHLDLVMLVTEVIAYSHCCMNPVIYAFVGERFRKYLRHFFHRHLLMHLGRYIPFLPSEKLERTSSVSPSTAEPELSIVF
# [2] = target: T2, C-C chemokine receptor type 3 (Homo sapiens) (UniProt P51677); assay: In vitro binding activity against C-C chemokine receptor type 3 using [35S]GTP-gamma-S, as radioligand at 1 uM; assay type: functional
# T2 sequence (whole entry): T1 sequence (P51677 whole entry)
# [3] = target: T2, C-C chemokine receptor type 3 (Homo sapiens); assay: In vitro percent increase over basal binding of [35S]-GTP-gamma S against C-C chemokine receptor type 3 at 10 uM; assay type: functional
# In short: (§2)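 [³⁵S]GTPγS binding to CCR3 receptor-membrane preparations in excess GDP, testing for agonism. E_max % is the percent rise over basal [³⁵S]GTPγS binding at 10 μM compound, expressed as a percent of the maximal response to 100 nM eotaxin.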
# [4] = In vivo Area under curve in rat at 3 mg/kg after IV administration; assay type: ADME, organism-based; parameters: dose 3 mg/kg, route intravenous
# [5] = Inhibitory concentration against CREM 3 cell line using calcium flux assay at 37 C at 7.4 pH with compound dissolved in DMSO; assay type: functional, cell-based; settings: CREM3
# In short: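 CREM3 cells (rat Y3 line transfected with human CCR3) were used at 37 °C. Compounds were dissolved in DMSO and diluted in pH 7.4 HBSS containing HEPES, BSA and probenecid.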
# [6] = target: T2, C-C chemokine receptor type 3 (Homo sapiens); assay: In vitro percent increase over basal binding of [35S]-GTP-gamma S against C-C chemokine receptor type 3; assay type: functional; in short: as §2
# [7] = target: T2, C-C chemokine receptor type 3 (Homo sapiens); assay: In vitro percent inhibition against C-C chemokine receptor type 3 using [35S]GTP-gamma-S, as radioligand at 1 uM; assay type: functional
# [8] = target: T2, C-C chemokine receptor type 3 (Homo sapiens); assay: In vitro percent inhibition against C-C chemokine receptor type 3 using [35S]GTP-gamma-S, as radioligand; at 1 uM; assay type: functional
# [9] = target: T2, C-C chemokine receptor type 3 (Homo sapiens); assay: as §1; assay type: functional; settings: concentration not given here
SMILES,Ki [1],further results
O=C(NCC1CCCN(C2CCN(Cc3ccc(Cl)c(Cl)c3)CC2)C1)c1ccc2[nH]ccc2c1 (stereo not drawn),29 nM,
O=C(NCC1CCCN(C2CCN(Cc3ccc(Cl)c(Cl)c3)CC2)C1)c1nccc2ccccc12 (stereo not drawn),34 nM,
O=C(NCC1CCCN(C2CCN(Cc3ccccc3Cl)CC2)C1)c1ccc2ncccc2c1 (stereo not drawn),,inhibition [2]: 36%
O=C(NCC1CCCN(C2CCN(Cc3cc(Cl)cc(Cl)c3)CC2)C1)c1ccc2ncccc2c1 (stereo not drawn),398 nM,Emax [3]: 45%
O=C(NCC1CCCN(C2CCN(Cc3ccc(Cl)c(Cl)c3)CC2)C1)c1ccc2ncccc2c1 (stereo not drawn),23 nM,AUC [4]: 264 ng·h/mL; Emax [3]: -7%; IC50 [5]: 215 nM
O=C(NCC1CCCN(C2CCN(Cc3ccc(Cl)c(Cl)c3)CC2)C1)c1cccc2[nH]ccc12 (stereo not drawn),36 nM,
CC1(N2CCCC(CNC(=O)c3ccc4ncccc4c3)C2)CCN(Cc2ccc(Cl)c(Cl)c2)CC1 (stereo not drawn),50 nM,Emax [6]: 8%
O=C(NCC1CCCN(C2CCN(C(=O)Cc3ccc(Cl)c(Cl)c3)CC2)C1)c1ccc2ncccc2c1 (stereo not drawn),767 nM,
O=C(Nc1ccc(Cl)c(Cl)c1)NN1CCC(N2CCCC(CNC(=O)c3ccc4ncccc4c3)C2)CC1 (stereo not drawn),,inhibition [7]: 6%
COc1ccccc1C(=O)NCC1CCCN(C2CCN(Cc3ccc(Cl)c(Cl)c3)CC2)C1 (stereo not drawn),92 nM,
Cc1ccccc1C(=O)NCC1CCCN(C2CCN(Cc3ccc(Cl)c(Cl)c3)CC2)C1 (stereo not drawn),60 nM,
O=C(NCC1CCCN(C2CCN(Cc3ccc(Cl)cc3)CC2)C1)c1ccc2ncccc2c1 (stereo not drawn),95 nM,Emax [3]: -8%
CC(=O)NCC1CCCN(C2CCN(Cc3ccc(Cl)c(Cl)c3)CC2)C1 (stereo not drawn),533 nM,
O=C(NCC1CCCN(C2CCN(Cc3ccc(Cl)c(Cl)c3)CC2)C1)c1cnnc2ccccc12 (stereo not drawn),99 nM,
O=C(NCC1CCCN(C2CCN(CCc3ccc(Cl)c(Cl)c3)CC2)C1)c1ccc2ncccc2c1 (stereo not drawn),180 nM,Emax [3]: 2%
O=C(NCC1CCCN(C2CCN(C(=O)c3ccc(Cl)c(Cl)c3)CC2)C1)c1ccc2ncccc2c1 (stereo not drawn),,inhibition [8]: 20%
CC(c1ccc(Cl)c(Cl)c1)N1CCC(N2CCCC(CNC(=O)c3ccc4ncccc4c3)C2)CC1 (stereo not drawn),74 nM,Emax [3]: -12%
O=C(NCC1CCCN(C2CCN(Cc3ccc(Cl)c(Cl)c3)CC2)C1)c1ccc2nc[nH]c2c1 (stereo not drawn),47 nM,
O=C(NCC1CCCN(C2CCN(Cc3ccc(Cl)c(Cl)c3)CC2)C1)c1cccc2ccccc12 (stereo not drawn),58 nM,
O=C(NCC1CCCN(C2CCN(Cc3ccc(Cl)c(Cl)c3)CC2)C1)C1CCCCC1 (stereo not drawn),107 nM,
O=C(NCC1CCCN(C2CCN(Cc3cc(Cl)ccc3Cl)CC2)C1)c1ccc2ncccc2c1 (stereo not drawn),391 nM,Emax [3]: 45%
Cc1ccccc1CC(=O)NCC1CCCN(C2CCN(Cc3ccc(Cl)c(Cl)c3)CC2)C1 (stereo not drawn),86 nM,
O=C(NCC1CCCN(C2CCN(Cc3ccc(Cl)c(Cl)c3)CC2)C1)c1ccc2ccccc2c1 (stereo not drawn),48 nM,
O=C(NCC1CCCN(C2CCN(Cc3ccc(Cl)c(Cl)c3)CC2)C1)c1ccccc1Cl (stereo not drawn),,inhibition [9]: 27%
CC1CN(Cc2ccc(Cl)c(Cl)c2)CCC1N1CCCC(CNC(=O)c2ccc3ncccc3c2)C1 (stereo not drawn),7.3 nM,Emax [6]: 96%
O=C(NCC1CCCN(C2CCN(Cc3ccc(Cl)c(Cl)c3)CC2)C1)c1ccnc2ccccc12 (stereo not drawn),80 nM,
O=C(NCC1CCCN(C2CCN(CC3CCCCC3)CC2)C1)c1ccc2ncccc2c1 (stereo not drawn),,inhibition [7]: 17%
O=C(NCC1CCCN(C2CCN(Cc3ccc(Cl)c(Cl)c3)CC2)C1)c1cccc2cccnc12 (stereo not drawn),30 nM and 36 nM,
